ChEMBL document CHEMBL4765426, “Design, synthesis and in vitro anti-influenza A virus evaluation of novel quinazoline derivatives containing S-acetamide and NH-acetamide moieties at C-4” (Eur J Med Chem, 2020)
pIC50: −log10 of the molar value. Activity calls are given as the source filed them.

How the values were obtained:
Influenza A virus [1] = test: Antiviral activity against Influenza A virus A/WSN/33(H1N1) infected in HEK293T-Gluc cells pretreated for 2 hrs followed by viral infection and measured after 24 hrs by Gaussia luciferase reporter gene assay; type: functional, organism-based; details: A/WSN/1933(H1N1), HEK-293T
Procedure, shortened: (§1)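 Reporter cells were HEK293T cells stably transfected with pLenti6-Gluc, which constitutively expresses negative-strand Gaussia luciferase RNA that becomes positive-strand on IAV infection. Cells were infected with A/WSN/33 or A/PR/8/1934 (H1N1). Antiviral activity was read as Gluc signal, and IC50 values were derived. Ribavirin served as positive control.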

[2] = Cytotoxicity against human HEK293T cells assessed as reduction in cell viability after 48 hrs by CCK8 assay; type: cell-based, HEK-293T
[3] = Selectivity index, ratio of CC50 for human HEK293T cells to IC50 for Influenza A virus A/WSN/33(H1N1) infected in HEK293T-Gluc cells; type: toxicity, cell-based; details: read-out: Ratio CC50/IC50
[4] = Cytotoxicity against human A549 cells assessed as reduction in cell viability after 48 hrs by CCK8 assay; type: cell-based
Influenza A virus [5] = test: Antiviral activity against Influenza A virus A/WSN/33(H1N1) infected in HEK293T-Gluc cells assessed as inhibition of virus infection at 10 uM pretreated for 2 hrs followed by viral infection and measured after 24 hrs by Gaussia luciferase reporter gene assay; type: functional; details: A/WSN/1933(H1N1), HEK-293T, time 26 hrs
Procedure, shortened: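 A single-concentration screen at 10 μM was run against A/WSN/33 (H1N1) in HEK293T-Gluc reporter cells. These cells carry a stably transfected pLenti6-Gluc construct expressing negative-strand Gaussia luciferase RNA that is converted to positive strand upon infection. Inhibition ratio of infection was read from Gluc activity.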

Influenza A virus [6] = test: Antiviral activity against Influenza A virus A/PR/8/34 (H1N1) infected in HEK293T-Gluc cells pretreated for 2 hrs followed by viral infection and measured after 24 hrs by Gaussia luciferase reporter gene assay; type: functional, organism-based; details: A/Puerto Rico/8/1934(H1N1), HEK-293T; procedure, shortened: as §1
Influenza A virus [7] = test: Antiviral activity against Influenza A virus A/WSN/33(H1N1)) infected in A549 cells assessed as inhibition of virus replication at early stage at 2.5 uM after 2 to 4 hrs post infection by time of addition assay; type: functional, organism-based; details: A/WSN/1933(H1N1), time 2-4 hrs
Procedure, shortened: (§2)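 For time-of-addition, A549 cells were inoculated with single-cycle A/WSN/33 (H1N1) virus at MOI 0.2, and compound was added at 2.5 μM. Viral yield was measured as Gluc activity at 11 h post-infection. DMSO served as negative control and ribavirin (30 μM) as positive control.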

Influenza A virus [8] = test: Antiviral activity against Influenza A virus A/WSN/33(H1N1)) infected in A549 cells assessed as reduction in viral yield at 2.5 uM preincubated before viral infection by time of addition assay; type: functional, organism-based; details: A/WSN/1933(H1N1); procedure, shortened: as §2
Influenza A virus [9] = test: Antiviral activity against Influenza A virus A/WSN/33(H1N1) infected in HEK293T cells co-transfected with NP/PA/PB1/PB2/pol-LUC/SV40-Renilla assessed as inhibition of viral RNA transcription and replication after 24 hrs by mini-genome replicon system based luciferase assay; type: functional, organism-based; details: A/WSN/1933(H1N1), dose 1.25-2.5 µM
Procedure, shortened: (§3)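 In the mini-genome replicon assay, HEK293T cells were transfected with pCAGGS plasmids encoding PB2, PB1, PA and NP, plus pol-LUC and SV40-Renilla, with or without compound (1.25 or 2.5 μM). Firefly and Renilla luciferase were measured 24 h post-transfection and compared against negative control (p<0.01 threshold).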

Influenza A virus [10] = test: Antiviral activity against Influenza A virus A/WSN/33(H1N1) infected in HEK293T cells co-transfected with NP/PA/PB1/PB2/pol-LUC/SV40-Renilla assessed as inhibition of viral RNA transcription and replication at 2.5 uM after 24 hrs by mini-genome replicon system based luciferase assay; type: functional, A/WSN/1933(H1N1); design: scale not given: the % may be the effect or the level left; procedure, shortened: as §3
[11] = Elimination rate constant in Sprague-Dawley rat at 1.25 mg/kg, iv measured up to 24 hrs by HPLC analysis; type: ADME, organism-based; details: in vivo
Procedure, shortened: (§4)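 Male Sprague-Dawley rats (n = 3 per route) received a single intravenous dose (1.25 mg/kg) or a single oral dose (25 mg/kg). Plasma concentrations were followed over time, and PK parameters were derived from them. Values are reported as mean ± deviation.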

[12] = Elimination rate constant in Sprague-Dawley rat at 25 mg/kg, po measured up to 24 hrs by HPLC analysis; type: ADME, organism-based; details: in vivo; procedure, shortened: as §4
[13] = Half life in Sprague-Dawley rat at 1.25 mg/kg, iv measured up to 24 hrs by HPLC analysis; type: ADME, organism-based; details: in vivo; procedure, shortened: as §4
[14] = Half life in Sprague-Dawley rat at 25 mg/kg, po measured up to 24 hrs by HPLC analysis; type: ADME, organism-based; details: in vivo; procedure, shortened: as §4
[15] = Tmax in Sprague-Dawley rat at 25 mg/kg, po measured up to 24 hrs by HPLC analysis; type: ADME, organism-based; details: in vivo; procedure, shortened: as §4
[16] = Cmax in Sprague-Dawley rat at 1.25 mg/kg, iv measured up to 24 hrs by HPLC analysis; type: ADME, organism-based; design: route intravenous, dose 1.25 mg/kg, time <=24; details: in vivo; procedure, shortened: as §4
[17] = Cmax in Sprague-Dawley rat at 25 mg/kg, po measured up to 24 hrs by HPLC analysis; type: ADME, organism-based; design: route oral, dose 25 mg/kg, time <=24; details: in vivo; procedure, shortened: as §4
[18] = Initial plasma concentration in Sprague-Dawley rat at 1.25 mg/kg, iv measured up to 24 hrs by HPLC analysis; type: ADME, organism-based; procedure, shortened: as §4
[19] = AUC (0 to t) in Sprague-Dawley rat at 1.25 mg/kg, iv measured up to 24 hrs by HPLC analysis; type: ADME, organism-based; design: route intravenous, dose 1.25 mg/kg, time <=24; details: in vivo; procedure, shortened: as §4
[20] = AUC (0 to t) in Sprague-Dawley rat at 25 mg/kg, po measured up to 24 hrs by HPLC analysis; type: ADME, organism-based; design: route oral, dose 25 mg/kg, time <=24; details: in vivo; procedure, shortened: as §4
[21] = AUC (0 to infinity) in Sprague-Dawley rat at 1.25 mg/kg, iv measured up to 24 hrs by HPLC analysis; type: ADME, organism-based; design: route intravenous, dose 1.25 mg/kg, time <=24; details: in vivo; procedure, shortened: as §4
[22] = AUC (0 to infinity) in Sprague-Dawley rat at 25 mg/kg, po measured up to 24 hrs by HPLC analysis; type: ADME, organism-based; design: route oral, dose 25 mg/kg, time <=24; details: in vivo; procedure, shortened: as §4
[23] = AUMC (0 to t) in Sprague-Dawley rat at 1.25 mg/kg, iv measured up to 24 hrs by HPLC analysis; type: ADME, organism-based; details: in vivo; procedure, shortened: as §4
[24] = AUMC (0 to t) in Sprague-Dawley rat at 25 mg/kg, po measured up to 24 hrs by HPLC analysis; type: ADME, organism-based; details: in vivo; procedure, shortened: as §4
[25] = AUMC (0 to infinity) in Sprague-Dawley rat at 1.25 mg/kg, iv measured up to 24 hrs by HPLC analysis; type: ADME, organism-based; details: in vivo; procedure, shortened: as §4
[26] = AUMC (0 to infinity) in Sprague-Dawley rat at 25 mg/kg, po measured up to 24 hrs by HPLC analysis; type: ADME, organism-based; details: in vivo; procedure, shortened: as §4
[27] = Clearance in Sprague-Dawley rat at 1.25 mg/kg, iv measured up to 24 hrs by HPLC analysis; type: ADME, organism-based; details: in vivo; procedure, shortened: as §4
[28] = Mean residence time in Sprague-Dawley rat at 1.25 mg/kg, iv measured up to 24 hrs by HPLC analysis; type: ADME, organism-based; details: in vivo; procedure, shortened: as §4
[29] = Mean residence time in Sprague-Dawley rat at 25 mg/kg, po measured up to 24 hrs by HPLC analysis; type: ADME, organism-based; details: in vivo; procedure, shortened: as §4
[30] = Volume of distribution at steady state in Sprague-Dawley rat at 1.25 mg/kg, iv measured up to 24 hrs by HPLC analysis; type: ADME, organism-based; details: in vivo, read-out: Vdss; procedure, shortened: as §4
[31] = Oral bioavailability in Sprague-Dawley rat at 25 mg/kg measured up to 24 hrs by HPLC analysis; type: ADME, organism-based; details: in vivo; procedure, shortened: as §4

O=C(CNc1nc(N2CCCC2)nc2ccccc12)NCc1ccco1
pIC50 (Influenza A virus [1]): 4.40 | CC50 at 48 h [2]: > 100 µM | selectivity ratio [3]: > 2.54

O=C(CNc1nc(N2CCCC2)nc2ccccc12)Nc1ccccc1
CC50 at 48 h [4]: 19 µM | inhibition at 10 µM (Influenza A virus [5]): 95.8% | pIC50 (Influenza A virus [1]): 5.73 | CC50 at 48 h [2]: 23.3 µM | selectivity ratio [3]: 12.4 | pIC50 (Influenza A virus [6]): 5.83

CN1CCN(c2nc(NCC(=O)NCc3ccccc3)c3ccccc3n2)CC1
pIC50 (Influenza A virus [1]): 4.94 | CC50 at 48 h [2]: > 100 µM | selectivity ratio [3]: > 8.72

O=C(CSc1nc(N2CCCC2)nc2ccccc12)NC1CC1
pIC50 (Influenza A virus [1]): 4.42 | CC50 at 48 h [2]: > 100 µM | selectivity ratio [3]: > 2.61

O=C(CNc1nc(N2CCCC2)nc2ccccc12)Nc1ccc2ccccc2c1
CC50 at 48 h [4]: 4.77 µM | inhibition at 10 µM (Influenza A virus [5]): 99.8% | pIC50 (Influenza A virus [1]): 5.89 | CC50 at 48 h [2]: 59.9 µM | selectivity ratio [3]: 46.5 | pIC50 (Influenza A virus [6]): 6.20 | Activity (Influenza A virus [7]): Active | Activity (Influenza A virus [8]): inactive | Activity (Influenza A virus [9]): Dose-dependent effect | Activity (Influenza A virus [10]): 80% | k el at 24 h [11]: 0.000286 s⁻¹ | k el at 24 h [12]: 8.89e-05 s⁻¹ | half-life [13]: 40.8 min | half-life [14]: 135 min | Tmax [15]: 19.8 min | Cmax [16]: 58 ng/mL | Cmax [17]: 78.6 ng/mL | C0 at 24 h [18]: 80.8 ng/mL | AUC(0-t) at 24 h [19]: 34.9 ng·h/mL | AUC(0-t) at 24 h [20]: 157 ng·h/mL | AUC(0-inf) [21]: 39.2 ng·h/mL | AUC(0-inf) [22]: 183 ng·h/mL | AUMCt [23]: 18 hr.hr.ng/ml | AUMCt [24]: 313 hr.hr.ng/ml | AUMC [25]: 30.6 hr.hr.ng/ml | AUMC [26]: 553 hr.hr.ng/ml | clearance [27]: 557 mL/min/kg | MRT [28]: 47.4 min | MRT [29]: 191 min | Vd [30]: 26.6 L/kg | bioavailability [31]: 22.5%

CCOc1ccc(NC(=O)CSc2c[nH]c3ccc(Br)cc23)cc1
CC50 at 48 h [4]: 71.4 µM | inhibition at 10 µM (Influenza A virus [5]): 90.2% | pIC50 (Influenza A virus [1]): 5.38 | CC50 at 48 h [2]: 44 µM | selectivity ratio [3]: 10.5 | pIC50 (Influenza A virus [6]): 6.48

CCN(CC)c1nc(SCC(=O)Nc2ccccc2)c2ccccc2n1
CC50 at 48 h [4]: > 100 µM | pIC50 (Influenza A virus [1]): 5.14 | CC50 at 48 h [2]: > 100 µM | selectivity ratio [3]: > 13.9 | pIC50 (Influenza A virus [6]): 5.77

CCN(CC)c1nc(NCC(=O)NCc2ccccc2)c2ccccc2n1
CC50 at 48 h [4]: > 100 µM | pIC50 (Influenza A virus [1]): 5.30 | CC50 at 48 h [2]: > 100 µM | selectivity ratio [3]: > 20 | pIC50 (Influenza A virus [6]): 5.24
